Assay results taken from ChEMBL document CHEMBL1165881, “Synthesis and cytotoxicity evaluation of (tetrahydro-beta-carboline)-1,3,5-triazine hybrids as anticancer agents” (Eur J Med Chem, 2010).
Active and inactive are the calls of the source. The rule behind the calls is not given here.

Key:
PA-1 = test: Cytotoxicity against human PA1 cells after 72 hrs by MTT assay; format: functional, cell-based
Summary of the method: (§1)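 Seeded at 5000–10000 cells/well, incubated at 37 °C in CO2 with compounds at a range of concentrations, controls included, in triplicate wells. After 72 h, MTT solution (5 mg/mL) added; absorbance read at 540 nm. % cytotoxicity = 100 × [1 − (X/R1)] versus control absorbance; IC50 by nonlinear regression. Values are means of at least two independent experiments, three determinations each.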

MCF7 [1] = test: Cytotoxicity against human MCF7 cells after 72 hrs by MTT assay; format: functional, cell-based; summary of the method: as §1
[2] = Cytotoxicity against mouse NIH/3T3 cells after 72 hrs by MTT assay; format: cell-based, NIH3T3; summary of the method: as §1
MIA PaCa-2 = test: Cytotoxicity against human MIAPaCa2 cells after 72 hrs by MTT assay; format: functional, cell-based; summary of the method: as §1
K562 = test: Cytotoxicity against human K562 cells after 72 hrs by MTT assay; format: functional, cell-based; summary of the method: as §1
KB = test: Cytotoxicity against human KB cells after 72 hrs by MTT assay; format: functional, cell-based; summary of the method: as §1
DU-145 = test: Cytotoxicity against human DU145 cells after 72 hrs by MTT assay; format: functional, cell-based; summary of the method: as §1
SW-620 = test: Cytotoxicity against human SW620 cells after 72 hrs by MTT assay; format: functional, cell-based; summary of the method: as §1
A549 = test: Cytotoxicity against human […] cells after 72 hrs by MTT assay; format: functional, cell-based; summary of the method: as §1
MCF7 [3] = test: Induction of apoptosis in human MCF7 cells assessed as DNA fragmentation at 0.25 uM after 24 hrs; format: functional, cell-based
Summary of the method: (§2)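 Treated 24 h with 0.25–0.74 range. Then 1 × 10^5 cells trypsinized, PBS-washed (4 °C, pH 7.4), lysed 10 min on ice (10 mM Tris-HCl pH 7.4, 10 mM EDTA, 0.5% SDS). RNase A 1 h at 37 °C, then proteinase K 4 h at 50 °C. DNA ethanol/sodium acetate precipitated, run on 1.5% agarose with ethidium bromide, viewed under UV.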

MDA-MB-231 [4] = test: Induction of apoptosis in human MDA-MB-231 cells assessed as DNA fragmentation at 0.25 uM after 24 hrs; format: functional, cell-based; summary of the method: as §2
MDA-MB-231 [5] = test: Induction of apoptosis in human MDA-MB-231 cells assessed as appearance of fragmented nuclei at 0.5 uM after 24 hrs by Hoechst staining; format: functional, cell-based
Summary of the method: (§3)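 1 × 10^4 cells grown on coverslips, treated 24 h, PBS-washed, fixed in 4% paraformaldehyde 15 min. Stained with Hoechst at 1.0 ug/ml for 15 min at 4 °C, washed, mounted, and examined by fluorescence microscopy; untreated cells as control.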

MDA-MB-231 [6] = test: Induction of apoptosis in human MDA-MB-231 cells assessed as DNA fragmentation at 0.74 uM after 24 hrs; format: functional, cell-based; summary of the method: as §2
MCF7 [7] = test: Induction of apoptosis in human MCF7 cells assessed as appearance of fragmented nuclei at 0.5 uM after 24 hrs by Hoechst staining; format: functional, cell-based; summary of the method: as §3
MCF7 [8] = test: Induction of apoptosis in human MCF7 cells assessed as appearance of fragmented nuclei at 0.74 uM after 24 hrs by Hoechst staining; format: functional, cell-based; summary of the method: as §3
MDA-MB-231 [9] = test: Induction of apoptosis in human MDA-MB-231 cells assessed as appearance of fragmented nuclei at 0.74 uM after 24 hrs by Hoechst staining; format: functional, cell-based; summary of the method: as §3
MCF7 [10] = test: Induction of apoptosis in human MCF7 cells assessed as DNA fragmentation at 0.74 uM after 24 hrs; format: functional, cell-based; summary of the method: as §2
[11] = Homo sapiens, PA-1, 72 h, read-out: IC50
[12] = Mus musculus, NIH3T3, 72 h, read-out: IC50
[13] = Homo sapiens, MIA PaCa-2, 72 h, read-out: IC50
[14] = Homo sapiens, K562, 72 h, read-out: IC50
[15] = Homo sapiens, SW-620, 72 h, read-out: IC50
[16] = Homo sapiens, MCF7, 72 h, read-out: IC50
[17] = Homo sapiens, DU-145, 72 h, read-out: IC50
[18] = Homo sapiens, A549, 72 h, read-out: IC50

Compound	IC50 (PA-1; [11])	IC50 (MCF7 [1]; mcf7)	IC50 [2, 12]	IC50 (MIA PaCa-2; [13])	IC50 (K562; [14])	IC50 (KB; Homo sapiens, KB, 72 h)	IC50 (DU-145; du-145)	IC50 (SW-620; [15])	IC50 (MCF7 [1]; [16])	IC50 (DU-145; [17])	IC50 (A549; [18])	other results
COC(=O)[C@H]1Cc2c([nH]c3ccccc23)[C@H](c2ccc(Cl)cc2)N1c1nc(N2CCN(C)CC2)nc(N2CCN(C)CC2)n1 (racemic)	6.39 µM	Not Active	2.22 µM	7.12 µM	5.01 µM	1.98 µM	Not Active	2.73 µM	–	–	–	–
COC(=O)[C@H]1Cc2c([nH]c3ccccc23)[C@H](c2ccc(OC)cc2)N1c1nc(N2CCN(C)CC2)nc(N2CCN(C)CC2)n1	2.05 µM	–	3.16 µM	6.23 µM	6 µM	0.99 µM	–	2.15 µM	11 µM	2.58 µM	–	–
COC(=O)[C@@H]1Cc2c([nH]c3ccccc23)[C@@H](c2ccc(C(C)C)cc2)N1c1nc(N2CCN(C)CC2)nc(N2CCN(C)CC2)n1	2.89 µM	–	2.63 µM	–	2.24 µM	3.73 µM	Not Active	5.92 µM	6.73 µM	–	1.75 µM	IC50 (MIA PaCa-2; mia paca-2): Not Active
COC(=O)[C@@H]1Cc2c([nH]c3ccccc23)[C@@H](c2ccc(OC)cc2)N1c1nc(N2CCN(C)CC2)nc(N2CCN(C)CC2)n1 (racemic)	2.03 µM	–	–	–	–	–	–	–	–	10.5 µM	–	IC50 (MCF7 [1]; mcf7, read-out: IC50): 12.4 µM; IC50 ([2]; nih3t3, read-out: IC50): 4.78 µM; IC50 (MIA PaCa-2; mia paca-2, read-out: IC50): 6.35 µM; IC50 (K562; k562): Not Active; IC50 (A549; a549, read-out: IC50): 5.67 µM; IC50 (KB; kb): 1.87 µM; IC50 (SW-620; sw-620, read-out: IC50): 4.26 µM
COC(=O)[C@@H]1Cc2c([nH]c3ccccc23)[C@H](c2ccc(OC)cc2)N1c1nc(N2CCN(C)CC2)nc(N2CCN(C)CC2)n1	–	–	–	–	–	–	–	–	–	–	–	IC50 (PA-1; pa-1, read-out: IC50): 2.77 µM; IC50 (MCF7 [1]; mcf7, read-out: IC50): 9 µM; IC50 ([2]; nih3t3, read-out: IC50): 1.62 µM; IC50 (MIA PaCa-2; mia paca-2, read-out: IC50): 3.62 µM; IC50 (K562; k562, read-out: IC50): 4.83 µM; IC50 (A549; a549, read-out: IC50): 3.13 µM; IC50 (KB; kb): 7.54 µM; IC50 (DU-145; du-145, read-out: IC50): 10.3 µM; IC50 (SW-620; sw-620, read-out: IC50): 1.19 µM
CCCNc1nc(NCCC)nc(N2[C@@H](c3ccc(OC)cc3)c3[nH]c4ccccc4c3C[C@@H]2C(=O)OC)n1 (racemic)	–	Not Active	–	–	–	0.122 µM	Not Active	–	–	–	–	IC50 (PA-1; pa-1): Not Active; IC50 ([2]; nih3t3): Not Active; IC50 (MIA PaCa-2; mia paca-2): Not Active; IC50 (K562; k562): Not Active; IC50 (A549; a549): Not Active; IC50 (SW-620; sw-620): Not Active
COC(=O)[C@@H]1Cc2c([nH]c3ccccc23)[C@@H](c2ccc(OC)cc2)N1c1nc(N2CCN(C)CC2)nc(N2CCN(C)CC2)n1	–	–	–	–	–	–	–	–	–	–	–	Activity (MCF7 [3]): Active; Activity (MDA-MB-231 [4]): Active; Activity (MDA-MB-231 [5]): Active; Activity (MDA-MB-231 [6]): Active; Activity (MCF7 [7]): Active; Activity (MCF7 [8]): Active; Activity (MDA-MB-231 [9]): Active; Activity (MCF7 [10]): Active
COC(=O)[C@H]1Cc2c([nH]c3ccccc23)[C@H](c2cc(OC)c(OC)c(OC)c2)N1c1nc(N2CCN(C)CC2)nc(N2CCN(C)CC2)n1 (relative stereo)	2.75 µM	Not Active	2.17 µM	7.54 µM	3 µM	2.43 µM	–	3.15 µM	–	2.01 µM	5.67 µM	–
COC(=O)[C@H]1Cc2c([nH]c3ccccc23)[C@H](c2ccc(C)cc2)N1c1nc(N2CCN(C)CC2)nc(N2CCN(C)CC2)n1	6.91 µM	–	2.16 µM	7 µM	3.22 µM	1.86 µM	–	2.65 µM	5.89 µM	2.14 µM	2.34 µM	–
